This note sets out measurements from ChEMBL document CHEMBL1129512, “Studies on the mechanism of phosphatidylinositol 3-kinase inhibition by wortmannin and related analogs” (J Med Chem, 1996).

Usually inhibition in vivo stands for the change of the read-out against control, counted positive when it falls. Low values mean little suppression, high ones strong suppression. The term IC50 denotes the concentration at which inhibition is half-maximal. A low value points to higher potency.

The subject of test [1] is Mus musculus. Briefly: In vivo inhibition of tumor growth in C3H Mammary model was evaluated at dose 16 mg/kg peroral administration. The format is functional. The settings on record: route oral. A digest of the protocol: (§1)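 Murine tumours were serially passaged as tumour fragments, implanted s.c. by trochar in the axillary region. Daily oral dosing began 1 day after implant, as a suspension in 2.5% emulphor EL-620 in 0.9% NaCl. There were 10 randomized mice per group. Tumours were measured by caliper the day after the last dose, with weight = length × width² × 0.5. Inhibition was 100 × (1 − mean treated/mean control weight). A group was toxic if lethality was >25%.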

Test [2] concerns Mus musculus. The experiment in a line: In vivo inhibition of tumor growth in C3H Mammary model was evaluated at dose 8.0 mg/kg peroral administration; range is 60-79%. The conditions noted are these: route oral. The format is functional. The essentials: as §1
The nature of test [3]: In vitro inhibitory activity against Phosphatidylinositol 3-Kinase. The essentials: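 Purified PI 3-kinase from bovine brain was used as the enzyme source. Results are reported as IC50 values.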

In turn, `COC[C@H]1OC(=O)c2coc3c2[C@@]1(C)C1=CC[C@]2(C)C(=O)CC[C@H]2C1C3=O` (some centres not stated) returned an inhibition in vivo at 16 mg/kg in test [1] of more than 25%. In test [2], this compound gave an inhibition in vivo at 8 mg/kg of 79%. Further, the concentration for half-maximal inhibition (IC50) in test [3] was found to be 54 nM.
The compound `COC[C@H]1OC(=O)c2coc3c2[C@@]1(C)C1=C(C3=O)[C@@H]2C[C@@H](O)C(=O)[C@@]2(C)C[C@H]1OC(C)=O` gave an IC50 in test [3] of 153 nM.
For `COC(=O)c1coc2c(O)c3c(c(C)c12)C=C[C@]1(C)C(=O)CC[C@@H]31`, the inhibition in vivo at 16 mg/kg in test [1] is less than 60%. Further, in test [3], the midpoint of inhibition, the IC50, lay at 4600 nM.
`CC/N=C/C1=C(O)O[C@H](COC)[C@@]2(C)C1=C(O)C(=O)C1=C2[C@H](OC(C)=O)C[C@]2(C)C(=O)CC[C@@H]12`: in test [3], the IC50 was more than 500 nM.
The same measure, in the same setting: next, `COC[C@H]1OC(=O)c2c(C)oc3c2[C@@]1(C)C1=C(C3=O)[C@@H]2CCC(=O)[C@@]2(C)C[C@H]1OC(C)=O`: more than 500 nM; `COC[C@H]1OC(=O)C23CC2COC2=C3[C@@]1(C)C1=C(C2=O)[C@@H]2CCC(=O)[C@@]2(C)C[C@H]1OC(C)=O` (some centres not stated): more than 500 nM.
The same measure, in the same setting: as for `C/N=C/C1=C(O)O[C@H](COC)[C@@]2(C)C1=C(O)C(=O)C1=C2[C@H](OC(C)=O)C[C@]2(C)C(=O)CC[C@@H]12`, the figure is more than 500 nM; as for `COC[C@H]1OC(=O)c2coc3c2[C@@]1(C)C1=C(C3=O)[C@@H]2C[C@@H](Br)C(=O)[C@@]2(C)C[C@H]1OC(C)=O`, 77 nM; as for `COC[C@H]1OC(=O)C2=CCOC3=C2[C@@]1(C)C1=C(C3=O)[C@@H]2CCC(=O)[C@@]2(C)C[C@H]1OC(C)=O`, 271 nM.
